# Experimental data reported in paper PMC9773939 (ACS Omega, 2022).
# Marks after values point to notes of the source that are not given here.
# Test system: J774.1A macrophages
# Test: Cytotoxicity on J774.1A macrophages
# Format: cell-based
# Conditions: read-out: J774.1A macrophage, CC50; 48 h, MTT
# Procedure, shortened: (§1)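 Peritoneal or J774.1A macrophages were grown in DMEM with 10% heat-inactivated FBS, L-glutamine and penicillin/streptomycin. Cells were seeded at 5 × 10^4 cells/well for 24 h at 37 °C, 5% CO2, then given test compound at 10–100 μM (from 25,000 μM DMSO stock) for 48 h. MTT (0.4 mg/mL, 4 h, 37 °C) was dissolved in DMSO and read at 570 nm. Cytotoxicity was expressed relative to negative controls. At least three experiments.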
row,SMILES,CC50 [µM]
1,"NNc1nc(-c2ccc(Br)cc2)nc2ccccc12 [3d, (Z)-1-(2-(4-bromophenyl)quinazolin-4(3H)-ylidene)hydrazine]",78.6 ± 3.99

# Test system: promastigotes of L. infantum
# Test: In vitro growth inhibition of L. infantum promastigotes
# Format: cell-based, Leishmania infantum (MHOM MA67I7MAP263)
# Conditions: Leishmania infantum, 72 h, read-out: promastigote, IC50 L. infantum
# Procedure, shortened: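 L. infantum MHOM MA67I7MAP263 promastigotes at 2 × 10^6 parasites/mL were exposed to 0.5–25 μM test compound for 72 h at 25 °C. Dilutions came from a 3000 μM DMSO stock, with final DMSO ≤1%. MTT (0.4 mg/mL) was added for 4 h at 37 °C, formazan was dissolved in DMSO and read at 570 nm. Inhibition was calculated against untreated controls. At least three experiments, mean ± SD.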
row,SMILES,IC50 [µM]
1,N/N=c1\[nH]c(-c2ccco2)nc2ccccc12 [3k],14 ± 0.91
2,"N/N=c1\[nH]c(-c2cccc(Br)c2)nc2ccccc12 [3g, (Z)-1-(2-(3-bromophenyl)quinazolin-4(3H)-ylidene)hydrazine]",21.1 ± 1.21
3,"COc1cccc(-c2nc3ccccc3/c(=N/N)[nH]2)c1 [3h, (Z)-1-(2-(3-Methoxyphenyl)quinazolin-4(3H)-ylidene)hydrazine]",> 25
4,"NNc1nc(-c2ccc(Br)cc2)nc2ccccc12 [3d, (Z)-1-(2-(4-bromophenyl)quinazolin-4(3H)-ylidene)hydrazine]",2.13 ± 0.12

# Same assay, conditions: Leishmania infantum, read-out: promastigote, PGI (percentage growth inhibition) L. infantum
row,SMILES,inhibition at 25 µM [%]
1,"COc1cccc(-c2nc3ccccc3/c(=N/N)[nH]2)c1 [3h, (Z)-1-(2-(3-Methoxyphenyl)quinazolin-4(3H)-ylidene)hydrazine]",47.2

# Same assay, conditions: promastigotes, 72 h, MTT
row,SMILES,"promastigote, IC50 L. infantum"
1,"COc1cccc(-c2nc3ccccc3/c(=N/N)[nH]2)c1 [3h, (Z)-1-(2-(3-Methoxyphenyl)quinazolin-4(3H)-ylidene)hydrazine]",inactive

# Test system: Salmonella typhimurium TA 98 strain
# Test: Mutagenicity Ames test
# Format: cell-based
# Conditions: dose 20.0 μg/plate
row,SMILES,revertants number
1,"Nc1ccc([N+](=O)[O-])cc1N [NPD, 4-nitro-o-phenylenediamine, reference compound]",394.0 ± 10

# Test system: peritoneal macrophages
# Test: Cytotoxicity on primary peritoneal macrophages
# Format: cell-based, mouse
# Conditions: read-out: peritoneal macrophage, CC50; 48 h, MTT
# Procedure, shortened: as §1
row,SMILES,CC50 [µM]
1,"CNC[C@H](O)[C@@H](O)[C@H](O)[C@H](O)CO.[O]=[Sb](=[O])[OH] [glucantime, reference compound]",138 ± 10.1
2,"NNc1nc(-c2ccc(Br)cc2)nc2ccccc12 [3d, (Z)-1-(2-(4-bromophenyl)quinazolin-4(3H)-ylidene)hydrazine]",78 ± 3.89

# Test system: epimastigotes of T. cruzi
# Test: not given
# Conditions: CC50 (J774.1A) / IC50 of epimastigotes (T. cruzi); cited from earlier work
row,SMILES,S.I.T.cruzi (selectivity index)
1,CC1CS(=O)(=O)CCN1/N=C/c1ccc([N+](=O)[O-])o1 (stereo not shown) [nifurtimox],36 ^c

# Same assay, conditions: read-out: epimastigote, IC50 T. cruzi; anti-Chagasic reference; cited from earlier work
row,SMILES,IC50 [µM]
1,CC1CS(=O)(=O)CCN1/N=C/c1ccc([N+](=O)[O-])o1 (stereo not shown) [nifurtimox],7.7 ± 0.5

# Test system: T. cruzi epimastigotes
# Test: Nitrite concentration by Griess test, T. cruzi epimastigote culture
# Format: cell-based
# Conditions: 5 days, 25, 50 and 100 μM
# Procedure, shortened: (§2)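 L. infantum promastigote or T. cruzi epimastigote cultures (5 × 10^6 parasites/well) were incubated 5 days with test compound at 25, 50 and 100 μM, with untreated wells as controls. Supernatants were mixed with 1% sulfanilamide in 50% acetic acid, then after 15 min with 1% N-naphthylethylenediamine in 50% acetic acid, and read at 540 nm. Nitrite (μM) was taken from a sodium nitrite standard curve (detection limit 1.56 μM). Run in triplicate.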
row,SMILES,nitrite ion production (Griess test)
1,"O=c1[nH]c(-c2ccc(Cl)cc2)nc2ccccc12 [2-(4-chlorophenyl)quinazolin-4(3H)-one, reference compound]",No production was detected

# Test system: promastigotes of L. braziliensis
# Test: In vitro growth inhibition of L. braziliensis promastigotes
# Format: cell-based, Leishmania (V) braziliensis (MHOM/BR/75/M2903)
# Conditions: Leishmania braziliensis, read-out: promastigote, IC50 L. braziliensis
row,SMILES,IC50 [µM]
1,N/N=c1\[nH]c(-c2ccco2)nc2ccccc12 [3k],> 25
2,"N/N=c1\[nH]c(-c2cccc(Br)c2)nc2ccccc12 [3g, (Z)-1-(2-(3-bromophenyl)quinazolin-4(3H)-ylidene)hydrazine]",> 25
3,"COc1cccc(-c2nc3ccccc3/c(=N/N)[nH]2)c1 [3h, (Z)-1-(2-(3-Methoxyphenyl)quinazolin-4(3H)-ylidene)hydrazine]",12.2 ± 0.76
4,"NNc1nc(-c2ccc(Br)cc2)nc2ccccc12 [3d, (Z)-1-(2-(4-bromophenyl)quinazolin-4(3H)-ylidene)hydrazine]",6.2 ± 0.38

# Same assay, conditions: Leishmania braziliensis, read-out: promastigote, PGI (percentage growth inhibition) L. braziliensis
row,SMILES,inhibition at 25 µM [%]
1,N/N=c1\[nH]c(-c2ccco2)nc2ccccc12 [3k],46.6
2,"N/N=c1\[nH]c(-c2cccc(Br)c2)nc2ccccc12 [3g, (Z)-1-(2-(3-bromophenyl)quinazolin-4(3H)-ylidene)hydrazine]",27.3

# Same assay, conditions: read-out: promastigote, IC50 L. braziliensis; promastigotes
row,SMILES,IC50 [µM]
1,"CNC[C@H](O)[C@@H](O)[C@H](O)[C@H](O)CO.[O]=[Sb](=[O])[OH] [glucantime, reference compound]",32 ± 1.78

# Test system: epimastigotes of T. cruzi
# Test: Antifolate activity: IC50 on T. cruzi epimastigotes with and without folic acid
# Format: cell-based
# Conditions: presence vs absence of D,L-folic acid
# Procedure, shortened: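 T. cruzi epimastigotes were treated with test compound with or without D,L-folic acid, following the epimastigote turbidimetric viability protocol (120 h, 25 °C, A595). IC50 was determined in each condition and compared.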
row,SMILES,change of IC50 on addition of folic acid (FA)
1,CC1CS(=O)(=O)CCN1/N=C/c1ccc([N+](=O)[O-])o1 (stereo not shown) [nifurtimox],not affected
2,"NNc1nc(-c2ccc(Br)cc2)nc2ccccc12 [3d, (Z)-1-(2-(4-bromophenyl)quinazolin-4(3H)-ylidene)hydrazine]",Increasing IC50 values by about twofold

# Test system: amastigotes of L. braziliensis
# Test: Ex vivo antiamastigote activity of L. braziliensis
# Format: cell-based, L. braziliensis (MHOM/BZ/82/M2903)
# Conditions: CC50 (peritoneal macrophage) / IC50 (amastigotes of L. braziliensis)
# Procedure, shortened: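 L. braziliensis MHOM/BZ/82/M2903 amastigotes were taken from footpad lesions of infected BALB/c mice. Macrophages were removed by brief centrifugation (3000 rpm, 2–3 min). Amastigotes were kept at 37 °C, pH 5.5, in supplemented M199 with 10% FCS. At 2 × 10^6/mL they were exposed to 1.0–50.0 μM test compound (controls 1% DMSO). At 48 h parasites were counted in a Neubauer chamber against untreated controls. S.I. = peritoneal macrophage CC50 / amastigote IC50.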
row,SMILES,S.I.Leishmania (selectivity index)
1,"CNC[C@H](O)[C@@H](O)[C@H](O)[C@H](O)CO.[O]=[Sb](=[O])[OH] [glucantime, reference compound]",11.3
2,"NNc1nc(-c2ccc(Br)cc2)nc2ccccc12 [3d, (Z)-1-(2-(4-bromophenyl)quinazolin-4(3H)-ylidene)hydrazine]",6.2

# Same assay, conditions: Leishmania braziliensis, 48 h, read-out: amastigote, IC50 L. braziliensis
row,SMILES,IC50 [µM]
1,"NNc1nc(-c2ccc(Br)cc2)nc2ccccc12 [3d, (Z)-1-(2-(4-bromophenyl)quinazolin-4(3H)-ylidene)hydrazine]",12.7 ± 0.78

# Test system: epimastigotes of T. cruzi
# Test: In vitro anti-T. cruzi evaluation on epimastigotes
# Format: cell-based, T. cruzi (CL Brener clone)
# Conditions: CC50 (J774.1A) / IC50 of epimastigotes (T. cruzi)
# Procedure, shortened: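 Turbidity (A595) was read at day 0 and day 5. PGI was calculated relative to untreated controls, with single-point PGI at 25 μM. IC50 is the concentration […]. At least three experiments.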
row,SMILES,"S.I.T.cruzi (selectivity index), column epimastigote, IC50 (μM) T. cruzi (S.I.T.cruzi)"
1,"NNc1nc(-c2ccc(Br)cc2)nc2ccccc12 [3d, (Z)-1-(2-(4-bromophenyl)quinazolin-4(3H)-ylidene)hydrazine]",5.5

# Same assay, conditions: Trypanosoma cruzi, 120 h, read-out: epimastigote, IC50 T. cruzi
row,SMILES,IC50 [µM]
1,N/N=c1\[nH]c(-c2ccco2)nc2ccccc12 [3k],> 25
2,"N/N=c1\[nH]c(-c2cccc(Br)c2)nc2ccccc12 [3g, (Z)-1-(2-(3-bromophenyl)quinazolin-4(3H)-ylidene)hydrazine]",> 25
3,"COc1cccc(-c2nc3ccccc3/c(=N/N)[nH]2)c1 [3h, (Z)-1-(2-(3-Methoxyphenyl)quinazolin-4(3H)-ylidene)hydrazine]",> 25
4,"NNc1nc(-c2ccc(Br)cc2)nc2ccccc12 [3d, (Z)-1-(2-(4-bromophenyl)quinazolin-4(3H)-ylidene)hydrazine]",14.3 ± 0.87

# Same assay, conditions: Trypanosoma cruzi, read-out: epimastigote, PGI (percentage growth inhibition) T. cruzi, determined at 25 μM
row,SMILES,inhibition at 25 µM [%]
1,N/N=c1\[nH]c(-c2ccco2)nc2ccccc12 [3k],8.56
2,"COc1cccc(-c2nc3ccccc3/c(=N/N)[nH]2)c1 [3h, (Z)-1-(2-(3-Methoxyphenyl)quinazolin-4(3H)-ylidene)hydrazine]",10.1

# Test system: L. infantum promastigotes
# Test: Nitrite concentration by Griess test, L. infantum promastigote culture
# Format: cell-based
# Conditions: 5 days, 25, 50 and 100 μM
# Procedure, shortened: as §2
row,SMILES,nitrite ion production (Griess test)
1,"O=c1[nH]c(-c2ccc(Cl)cc2)nc2ccccc12 [2-(4-chlorophenyl)quinazolin-4(3H)-one, reference compound]",No production was detected

# Test system: J774.1A macrophages
# Test: not given
# Conditions: read-out: J774.1A macrophage, CC50; cited from earlier work
row,SMILES,CC50 [µM]
1,CC1CS(=O)(=O)CCN1/N=C/c1ccc([N+](=O)[O-])o1 (stereo not shown) [nifurtimox],280 ± 4
